Counter-ions that a name gives are not always drawn.
Assays:
[1] = Biodistribution of [3H]AVN-101 in rat organs; assay type: in vivo, Wistar rats; settings: for concentration in Blood / concentration in Brain / concentration in Heart / concentration in Kidneys / concentration in Liver / concentration in Lungs / concentration in Spleen: [3H] label; for accumulation in brain higher than in blood: 4 h
Adrenergic α1B = Adrenergic α1B (Homo sapiens, UniProt P35368); experiment: Radioligand competition, adrenergic α1B; assay type: binding
BALB/c mice = experiment: Morris water maze, scopolamine-induced amnesia; assay type: in vivo; settings: IP; AVN-101 0.2 mg/kg; Tacrine 3 mg/kg; donepezil 1 mg/kg; scopolamine 1.5 mg/kg
Summary of the method: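 Scopolamine-induced amnesia model in male BALB/c mice. Read-out was time spent in the quadrant where the escape platform had been during the two preceding training days, reported as mean ± SE.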

Sprague Dawley rats = experiment: Passive avoidance, scopolamine-induced amnesia, rats; assay type: in vivo; settings: 0.05 mg/kg IP
P-glycoprotein = P-glycoprotein (Homo sapiens, UniProt P08183); experiment: Pgp-Glo ATPase assay; assay type: biochemical
Sequence of P-glycoprotein (P08183 whole entry): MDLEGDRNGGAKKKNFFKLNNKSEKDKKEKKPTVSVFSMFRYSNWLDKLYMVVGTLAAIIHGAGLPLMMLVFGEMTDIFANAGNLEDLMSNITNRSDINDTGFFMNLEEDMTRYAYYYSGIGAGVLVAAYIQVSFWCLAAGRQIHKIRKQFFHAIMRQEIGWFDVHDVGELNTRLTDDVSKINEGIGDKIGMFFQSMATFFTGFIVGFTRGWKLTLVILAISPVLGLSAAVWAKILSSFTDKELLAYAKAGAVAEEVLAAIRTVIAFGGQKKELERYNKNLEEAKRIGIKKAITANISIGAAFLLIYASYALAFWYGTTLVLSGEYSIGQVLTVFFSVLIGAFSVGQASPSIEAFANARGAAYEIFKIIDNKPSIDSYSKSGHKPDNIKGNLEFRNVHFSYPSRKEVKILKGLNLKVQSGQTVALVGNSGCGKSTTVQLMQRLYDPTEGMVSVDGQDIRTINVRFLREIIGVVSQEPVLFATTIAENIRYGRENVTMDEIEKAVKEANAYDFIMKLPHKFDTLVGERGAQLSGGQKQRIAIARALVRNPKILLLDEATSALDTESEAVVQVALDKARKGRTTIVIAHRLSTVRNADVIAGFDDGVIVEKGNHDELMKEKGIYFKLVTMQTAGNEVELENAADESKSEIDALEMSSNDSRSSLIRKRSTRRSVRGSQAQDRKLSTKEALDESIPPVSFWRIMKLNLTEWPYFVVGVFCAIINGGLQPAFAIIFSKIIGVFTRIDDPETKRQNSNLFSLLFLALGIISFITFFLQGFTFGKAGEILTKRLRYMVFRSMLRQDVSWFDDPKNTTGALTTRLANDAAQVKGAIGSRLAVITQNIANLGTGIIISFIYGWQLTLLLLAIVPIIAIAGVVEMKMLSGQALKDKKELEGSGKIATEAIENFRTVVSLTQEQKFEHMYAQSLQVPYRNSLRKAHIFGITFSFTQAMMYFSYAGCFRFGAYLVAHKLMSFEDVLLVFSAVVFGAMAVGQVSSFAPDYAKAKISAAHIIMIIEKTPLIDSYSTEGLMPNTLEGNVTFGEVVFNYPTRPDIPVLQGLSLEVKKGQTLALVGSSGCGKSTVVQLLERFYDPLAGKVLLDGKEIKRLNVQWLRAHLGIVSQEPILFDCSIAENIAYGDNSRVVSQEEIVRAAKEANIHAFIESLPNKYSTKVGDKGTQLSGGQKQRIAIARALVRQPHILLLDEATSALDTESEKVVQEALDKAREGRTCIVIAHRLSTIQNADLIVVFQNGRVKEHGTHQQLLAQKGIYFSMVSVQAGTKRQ
Summary of the method: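 P-glycoprotein ATPase activity was measured with the Pgp-Glo assay system per the manufacturer's protocol. Orthovanadate-sensitive activity was determined in the presence of test compound.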

[2] = Metabolism in human microsomes; assay type: in vitro ADME; settings: for Remaining quantity: HLM
[3] = molecular target: human recombinant H2 receptors (Homo sapiens, UniProt P25021); experiment: Amthamine-induced cAMP accumulation in CHO-K1 cells; assay type: cell-based
Sequence of human recombinant H2 receptors (P25021 whole entry): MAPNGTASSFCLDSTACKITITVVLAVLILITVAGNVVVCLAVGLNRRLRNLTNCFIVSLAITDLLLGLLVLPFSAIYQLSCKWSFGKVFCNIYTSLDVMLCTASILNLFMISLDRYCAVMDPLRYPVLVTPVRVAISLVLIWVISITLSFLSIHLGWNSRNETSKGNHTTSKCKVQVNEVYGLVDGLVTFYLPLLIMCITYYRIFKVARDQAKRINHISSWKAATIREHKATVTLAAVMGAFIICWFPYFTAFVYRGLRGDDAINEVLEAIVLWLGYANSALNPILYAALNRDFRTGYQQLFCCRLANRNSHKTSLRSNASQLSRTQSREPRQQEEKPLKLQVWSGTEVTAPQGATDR
Summary of the method: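 CHO-K1 cells exogenously expressing recombinant human H2 receptor were stimulated with 50 nM amthamine. Intracellular cAMP accumulation was registered, and blockade of this response by test compound was measured.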

hERG channel = hERG channel (Homo sapiens, UniProt Q12809); experiment: Target panel binding, hERG channel
[4] = system: Salmonella typhimurium strains: TA98, TA1535, and TA1537; experiment: Ames MPF test; assay type: cell-based; settings: AVN-101 highest concentration 50μM
Summary of the method: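 Run per kit manual in the Ames MPF fluctuation format with histidine-dependent strains TA98, TA1535 and TA1537. Test compound reached a highest concentration of 50 μM. Strain-specific positive controls: 4-nitro-o-phenylenediamine 15 μg/mL (TA98), sodium azide 2 μg/mL (TA1535), 9-aminoacridine 50 μg/mL (TA1537). Reverse mutation rate recorded.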

sigma 1 receptor = sigma 1 receptor (Homo sapiens, UniProt Q99720); experiment: Target panel binding, sigma 1
Sequence of sigma 1 receptor (Q99720 whole entry, species assumed): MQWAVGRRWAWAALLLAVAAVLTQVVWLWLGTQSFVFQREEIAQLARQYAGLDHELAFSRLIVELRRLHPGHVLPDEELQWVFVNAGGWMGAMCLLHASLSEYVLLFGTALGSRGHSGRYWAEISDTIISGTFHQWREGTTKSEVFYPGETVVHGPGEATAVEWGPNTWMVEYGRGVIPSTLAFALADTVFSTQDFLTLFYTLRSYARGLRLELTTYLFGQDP

[5] = Pharmacokinetics in mice, IP; assay type: in vivo; settings: mouse, blood
male adult SHK mice = experiment: 14 days toxicity, mice; assay type: in vivo; settings: 5 mg/kg PO daily
Summary of the method: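 Mice randomly assigned to a vehicle group or a 5 mg/kg group.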

sodium channel (Site 2) = experiment: Target panel binding, sodium channel
hNav1.5 = hNav1.5 (Homo sapiens, UniProt Q14524); experiment: Cardiac channel inhibition, hNav1.5; assay type: cell-based
Sequence of hNav1.5 (Q14524 whole entry): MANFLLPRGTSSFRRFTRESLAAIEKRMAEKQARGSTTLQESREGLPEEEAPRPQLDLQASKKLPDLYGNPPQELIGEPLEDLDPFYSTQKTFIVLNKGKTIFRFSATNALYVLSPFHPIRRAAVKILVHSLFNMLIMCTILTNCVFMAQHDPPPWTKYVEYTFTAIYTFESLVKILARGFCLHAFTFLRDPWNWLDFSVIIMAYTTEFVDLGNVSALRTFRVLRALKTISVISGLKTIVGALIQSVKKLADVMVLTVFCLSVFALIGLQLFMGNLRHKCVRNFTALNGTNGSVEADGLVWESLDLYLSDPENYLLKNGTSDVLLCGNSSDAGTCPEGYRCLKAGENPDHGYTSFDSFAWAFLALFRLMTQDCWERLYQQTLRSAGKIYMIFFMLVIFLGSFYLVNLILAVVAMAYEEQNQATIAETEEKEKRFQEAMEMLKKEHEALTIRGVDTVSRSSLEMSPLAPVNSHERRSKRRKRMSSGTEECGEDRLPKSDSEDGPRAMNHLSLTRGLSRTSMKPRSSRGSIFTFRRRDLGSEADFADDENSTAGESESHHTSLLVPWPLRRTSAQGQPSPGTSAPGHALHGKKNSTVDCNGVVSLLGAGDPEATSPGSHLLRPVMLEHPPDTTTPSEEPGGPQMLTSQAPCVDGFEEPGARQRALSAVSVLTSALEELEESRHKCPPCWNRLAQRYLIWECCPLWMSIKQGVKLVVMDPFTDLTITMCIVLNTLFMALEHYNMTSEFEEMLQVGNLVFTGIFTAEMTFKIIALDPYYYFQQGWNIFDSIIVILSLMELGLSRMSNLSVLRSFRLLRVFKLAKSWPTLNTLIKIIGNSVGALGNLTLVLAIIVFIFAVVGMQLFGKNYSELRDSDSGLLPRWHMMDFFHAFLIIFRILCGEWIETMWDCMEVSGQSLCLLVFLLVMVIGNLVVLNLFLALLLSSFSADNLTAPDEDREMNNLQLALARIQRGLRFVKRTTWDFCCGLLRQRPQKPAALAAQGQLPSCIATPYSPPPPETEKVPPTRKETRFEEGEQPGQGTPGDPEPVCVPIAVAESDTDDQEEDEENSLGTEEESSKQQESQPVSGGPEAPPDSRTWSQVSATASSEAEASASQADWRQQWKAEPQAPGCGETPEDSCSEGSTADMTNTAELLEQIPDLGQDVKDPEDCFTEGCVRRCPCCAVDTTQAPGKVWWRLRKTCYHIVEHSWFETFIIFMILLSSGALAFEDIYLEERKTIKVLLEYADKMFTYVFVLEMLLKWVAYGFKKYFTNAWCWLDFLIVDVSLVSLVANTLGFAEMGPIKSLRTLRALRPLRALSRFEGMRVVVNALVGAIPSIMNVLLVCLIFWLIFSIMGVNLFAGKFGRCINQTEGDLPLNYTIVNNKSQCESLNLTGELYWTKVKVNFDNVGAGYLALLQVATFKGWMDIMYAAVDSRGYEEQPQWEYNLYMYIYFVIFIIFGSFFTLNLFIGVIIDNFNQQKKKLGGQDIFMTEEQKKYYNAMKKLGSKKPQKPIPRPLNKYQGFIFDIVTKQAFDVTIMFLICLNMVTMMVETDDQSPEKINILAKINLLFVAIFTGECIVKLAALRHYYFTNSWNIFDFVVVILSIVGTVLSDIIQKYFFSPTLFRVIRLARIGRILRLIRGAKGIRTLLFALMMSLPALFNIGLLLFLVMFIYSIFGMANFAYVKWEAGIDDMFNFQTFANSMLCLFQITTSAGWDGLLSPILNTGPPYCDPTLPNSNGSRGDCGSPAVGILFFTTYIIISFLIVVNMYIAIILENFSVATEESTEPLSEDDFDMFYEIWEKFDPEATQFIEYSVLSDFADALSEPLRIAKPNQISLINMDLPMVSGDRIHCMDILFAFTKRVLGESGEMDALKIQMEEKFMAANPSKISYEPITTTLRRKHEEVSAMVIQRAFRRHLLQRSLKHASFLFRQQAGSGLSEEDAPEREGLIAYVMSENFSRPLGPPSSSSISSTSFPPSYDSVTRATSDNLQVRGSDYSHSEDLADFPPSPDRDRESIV

5-HT2B receptor = 5-HT2B receptor (Homo sapiens, UniProt P41595); experiment: Intracellular Ca2+ mobilization in HEK 297 cells expressing 5-HT2B; assay type: cell-based
Sequence of 5-HT2B receptor (P41595 whole entry): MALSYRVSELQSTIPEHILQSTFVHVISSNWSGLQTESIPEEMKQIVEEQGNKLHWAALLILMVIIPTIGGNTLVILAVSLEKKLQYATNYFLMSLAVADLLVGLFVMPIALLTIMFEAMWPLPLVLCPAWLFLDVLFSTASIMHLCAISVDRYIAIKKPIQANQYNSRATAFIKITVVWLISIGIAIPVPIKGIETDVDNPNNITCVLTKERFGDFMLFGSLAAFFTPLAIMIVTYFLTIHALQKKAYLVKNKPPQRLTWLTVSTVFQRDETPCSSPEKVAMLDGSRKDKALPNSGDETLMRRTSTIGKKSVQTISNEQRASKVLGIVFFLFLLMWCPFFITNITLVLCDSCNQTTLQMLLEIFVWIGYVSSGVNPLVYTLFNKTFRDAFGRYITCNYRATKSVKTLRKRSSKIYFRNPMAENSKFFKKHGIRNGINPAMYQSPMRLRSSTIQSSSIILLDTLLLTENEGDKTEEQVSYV

CYP2C8 = CYP2C8 (Homo sapiens, UniProt P10632); experiment: Metabolism by recombinant CYP2C8; assay type: in vitro ADME
[6] = Stability in murine blood plasma; assay type: in vitro ADME, mouse; settings: 30-min incubation, room temperature
healthy volunteers = experiment: Phase I tolerability, healthy volunteers; assay type: in vivo, human
Summary of the method: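 Healthy volunteers received single oral doses. Venous blood was drawn through an IV catheter before dosing and at several time points after. Urine was collected before dosing and at 4 h and 24 h after. Systolic and diastolic pressure and heart rate were monitored.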

H1 receptor = H1 receptor (Homo sapiens, UniProt P35367); experiment: Histamine-induced Ca2+ mobilization in SK-N-SH cells; assay type: cell-based
Sequence of H1 receptor (P35367 whole entry): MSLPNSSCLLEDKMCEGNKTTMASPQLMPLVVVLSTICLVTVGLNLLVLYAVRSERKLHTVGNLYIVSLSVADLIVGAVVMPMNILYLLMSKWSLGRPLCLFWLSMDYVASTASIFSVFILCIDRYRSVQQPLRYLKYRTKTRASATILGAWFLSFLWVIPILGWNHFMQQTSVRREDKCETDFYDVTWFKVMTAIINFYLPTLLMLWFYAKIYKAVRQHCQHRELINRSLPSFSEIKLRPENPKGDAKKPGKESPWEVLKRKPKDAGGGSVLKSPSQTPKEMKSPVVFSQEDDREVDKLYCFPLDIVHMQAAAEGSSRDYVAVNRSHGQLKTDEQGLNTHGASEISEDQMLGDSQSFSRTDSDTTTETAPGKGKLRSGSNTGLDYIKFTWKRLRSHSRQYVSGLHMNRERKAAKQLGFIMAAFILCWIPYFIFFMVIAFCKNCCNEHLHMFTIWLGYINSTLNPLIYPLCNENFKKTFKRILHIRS
Summary of the method: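 SK-N-SH cells challenged with 10μM histamine; transient rise in intracellular free Ca2+ recorded as the response, with test compound examined for blockade of this histamine-evoked signal.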

## Cc1ccc2c(c1)c1c(n2CCc2ccccc2)CCN(C)C1 [AVN-101, 2,8-dimethyl-5-penethyl-2,3,4,5-tetra-hydro-1h-pyrido[[4,3-B]]indole hydrochloride]
[1]; 4 h after IV 5 mg/kg
  concentration in Blood: 360 ± 10 ng/mL
  concentration in Brain: 9440 ± 360 ng/mL
  concentration in Heart: 9240 ± 230 ng/mL
  concentration in Kidneys: 6500 ± 200 ng/mL
  concentration in Liver: 5300 ± 160 ng/mL
  concentration in Lungs: 8960 ± 110 ng/mL
  concentration in Spleen: 5940 ± 150 ng/mL
[1]; 4 h after PO 10 mg/kg
  concentration in Blood: 460 ± 10 ng/mL
  concentration in Brain: 6240 ± 240 ng/mL
  concentration in Heart: 3280 ± 150 ng/mL
  concentration in Kidneys: 4700 ± 220 ng/mL
  concentration in Liver: 3780 ± 130 ng/mL
  concentration in Lungs: 3200 ± 230 ng/mL
  concentration in Spleen: 3740 ± 150 ng/mL
[1]; IV
  accumulation in brain higher than in blood: 26 fold
[1]; PO
  accumulation in brain higher than in blood: 13 fold
[1]; normalized by dose
  IV/PO, normalized, Kidneys: 2.77
  IV/PO, normalized, Spleen: 3.18
[1]; rat, in vivo
  Organ bioavailability, Blood: 63.9%
  Organ bioavailability, Brain: 33.0%
  Organ bioavailability, Heart: 17.7%
  Organ bioavailability, Kidneys: 36.2%
  Organ bioavailability, Liver: 35.6%
  Organ bioavailability, Lungs: 17.9%
  Organ bioavailability, Spleen: 31.5%
Adrenergic α1B
  Ki: 0.0094 µM
BALB/c mice
  effect on scopolamine-induced amnesia (time in platform quadrant): effectively reversed
Sprague Dawley rats
  reversal of pro-amnesic action of Scopolamine: significantly reverse
P-glycoprotein
  EC50: ~50 µM
P-glycoprotein; orthovanadate-sensitive ATPase
  effect on Pgp ATP-ase activity: strong activation
[2]; 1μM
  k el: 0.335
[2]; 2μM, 30-min incubation
  original AVN-101 consumed: 57%
[2]; AVN-101 1 μM, 7.9 min
  Remaining quantity: 3.0%
[2]; AVN-101 1 μM, 30 min
  Remaining quantity: 2%
[2]; AVN-101 2 μM, 7.9 min
  Remaining quantity: 40.0%
[2]; AVN-101 2 μM, 30 min
  Remaining quantity: 43%
[2]; human, liver microsomes
  half-life at 1 µM: 2.07 min
  microsomal CLint at 1 µM: 335 µL/min/mg
[3]
  receptor activation: activated neither H1 nor H2 receptors
[3]; 50 nM amthamine, cAMP accumulation
  blockade of agonist-induced cell response: effectively blocked
hERG channel
  binding: does not bind
[4]
  mutagenicity (reverse mutation rate): produced no mutagenesis
Sigma 1 receptor
  binding: does not bind
[5]; 0.05 mg/kg
  Cmax: 1.9 ng/mL
  Tmax: 5 min
  half-life: 10.5 min
[5]; 0.05 mg/kg, AUC0 - >t, IP 0.05 mg/kg
  AUC: 0.487 ng·h/mL
[5]; 0.05 mg/kg, AUC0 - >∞, IP 0.05 mg/kg
  AUC: 0.498 ng·h/mL
[5]; 0.2 mg/kg
  Cmax: 5 ng/mL
  Tmax: 15 min
  half-life: 58 min
[5]; 0.2 mg/kg, AUC0 - >t, IP 0.2 mg/kg
  AUC: 5.65 ng·h/mL
[5]; 0.2 mg/kg, AUC0 - >∞, IP 0.2 mg/kg
  AUC: 6.08 ng·h/mL
[5]; 1 mg/kg
  Cmax: 23 ng/mL
  Tmax: 15 min
  half-life: 81 min
[5]; 1 mg/kg, AUC0 - >t, IP 1.0 mg/kg
  AUC: 25.9 ng·h/mL
[5]; 1 mg/kg, AUC0 - >∞, IP 1.0 mg/kg
  AUC: 32 ng·h/mL
[5]; 2 mg/kg
  half-life: 130 min
[5]; 5 mg/kg
  Cmax: 198 ng/mL
  Tmax: 5 min
  concentration at 5 min: ~650 nM
  half-life: 136 min
[5]; 5 mg/kg, AUC0 - >t, IP 5.0 mg/kg
  AUC: 184 ng·h/mL
[5]; 5 mg/kg, AUC0 - >∞, IP 5.0 mg/kg
  AUC: 274 ng·h/mL
Male adult SHK mice
  signs of toxicity: No signs of toxicity
Sodium channel (Site 2)
  binding: does not bind
hNav1.5
  IC50: 2.4 µM
hNav1.5; read-out: % Inhibition at 31.6μM
  inhibition at 31.6 µM: 97%
5-HT2B receptor; AVN-101 alone, 10μM
  agonistic activity (intracellular free Ca2+): lacked intrinsic agonistic activity
5-HT2B receptor; αMet5-HT 5μM, AVN-101 10μM
  blockade of α methyl-serotonin-induced Ca2+ spike: effectively blocking
CYP2C8
  remaining at 0.5 h, 2 µM: 118%
[6]
  residual amount of original compound: 16%
Healthy volunteers; 20 mg, 8 volunteers per group
  sleepiness: 3 volunteers
Healthy volunteers; 20 mg, first half of the day
  adverse effects: some adverse effects were detected in five volunteers
Healthy volunteers; 20 mg, 141/88 before to 157/87 (2 h–4 h) and 155/77 (6 h–7.5 h)
  blood pressure, one person: transient increase in systolic pressure
Healthy volunteers; 2, 4, 10, 20 mg single PO dose
  QT interval in ECG: No QT interval prolongation
Healthy volunteers; all dose groups
  biochemical and clinical parameters of blood and urine: in a normal range
Healthy volunteers; orally, doses of up to 20 mg daily
  tolerability: well tolerated
H1 receptor
  receptor activation: activated neither H1 nor H2 receptors
H1 receptor; 10μM histamine, Ca2+ mobilization
  blockade of agonist-induced cell response: effectively blocked

— article PMC4969713 (Journal of Alzheimer's Disease, 2016)
